Test results taken from article PMC4141080 (FEBS Open Bio, 2014).

Columns and labels:
Format in all cases: biochemical, Aplysia kurodai
Settings in all cases: standard assay 37 °C; pH of kinetics not told
[1] = test system: ApAGL74 (74-kDa α-glucosidase); experiment: fluorometric 4-methylumbelliferone release
Procedure, shortened: (§1)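 Each α-glucosidase was purified from sea hare digestive fluid. The fluid was squeezed from the stomach lumen, cut with 0–60% ammonium sulfate, then run through ion-exchange, phenyl-Sepharose, Sephacryl S-100 and Mono Q chromatography, with purity checked by SDS–PAGE. Substrate was 4-MU-α-glucoside. Released 4-methylumbelliferone was read fluorometrically (ex 365 nm, em 450 nm). One unit releases 1 μmol 4-methylumbelliferone/min at 37 °C.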

[2] = test system: ApAGL86 (86-kDa α-glucosidase); experiment: fluorometric 4-methylumbelliferone release
Procedure, shortened: as §1

[3] = test system: ApAGL74 (74-kDa α-glucosidase); experiment: glucose release
Procedure, shortened: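 The α-glucosidase was purified chromatographically from the ammonium sulfate (0–60%) fraction of stomach-lumen digestive fluid of sea hare. Glucose liberated from substrate was quantified with a glucose oxidase-based kit.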

[4] = test system: ApAGL86 (86-kDa α-glucosidase); experiment: glucose release

Structure (SMILES)	Km [1]	Km [2]	Km [3]	Km [4]
Cc1cc(=O)oc2cc(O[C@H]3O[C@H](CO)[C@@H](O)[C@H](O)[C@H]3O)ccc12 [4MU-α-glucoside]	0.0479 ± 0.0106 mM	0.412 ± 0.006 mM		
OC[C@H]1O[C@H](OC[C@H]2OC(O)[C@H](O)[C@@H](O)[C@@H]2O)[C@H](O)[C@@H](O)[C@@H]1O (stereo partly shown) [Isomaltose]			14.2 ± 0.9 mM	16.5 ± 0.05 mM
OC[C@H]1O[C@H](O[C@H]2[C@H](O)[C@@H](O)C(O)O[C@@H]2CO)[C@H](O)[C@@H](O)[C@@H]1O (stereo partly shown) [Maltose]			4.98 ± 0.06 mM	
OC[C@H]1O[C@@](CO)(O[C@H]2O[C@H](CO)[C@@H](O)[C@H](O)[C@H]2O)[C@@H](O)[C@@H]1O [Sucrose]			31.7 ± 2.1 mM	33.6 ± 1.55 mM
